Laboratory results from ChEMBL document CHEMBL5360562 (Eur J Med Chem, 2023).

Legend:
Acinetobacter baumannii [1] = assay: Antibacterial activity against Acinetobacter baumannii AB5075 assessed as reduction in bacterial growth incubated for 16 hrs by broth microdilution method; type: functional
Acinetobacter baumannii [2] = assay: Potentiation of Clarithromycin antibacterial activity against Acinetobacter baumannii AB5075 assessed as clarithromycin MIC at 30 uM incubated for 16 hrs by broth microdilution method; type: functional
Acinetobacter baumannii [3] = assay: Potentiation of Clarithromycin antibacterial activity against Acinetobacter baumannii AB5075 assessed as fold reduction in clarithromycin MIC at 30 uM incubated for 16 hrs by broth microdilution method; type: functional
Summary of the method: (§1)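 Checkerboard-style potentiation by broth microdilution. 6 h day cultures in CAMHB diluted to 5×10^5 CFU/mL. Adjuvant added from 10 mM DMSO stock at fixed concentration throughout. […] Controls: antibiotic alone, adjuvant alone, media only. Incubated stationary at 37 °C for 16 h. MIC is lowest concentration with no visible growth; fold reduction taken against the antibiotic-alone lane.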

Acinetobacter baumannii [4] = assay: Potentiation of Clarithromycin antibacterial activity against Acinetobacter baumannii AB5075 assessed as clarithromycin MIC at 7.5 uM incubated for 16 hrs by broth microdilution method; type: functional
Acinetobacter baumannii [5] = assay: Potentiation of Clarithromycin antibacterial activity against Acinetobacter baumannii AB5075 assessed as fold reduction in clarithromycin MIC at 7.5 uM incubated for 16 hrs by broth microdilution method; type: functional; summary of the method: as §1
Acinetobacter baumannii [6] = assay: Potentiation of Clarithromycin antibacterial activity against Acinetobacter baumannii AB5075 assessed as reduction in clarithromycin MIC at 20 uM incubated for 16 hrs by broth microdilution method; type: functional; settings: for MIC: Acinetobacter baumannii, AB5075
Acinetobacter baumannii [7] = assay: Potentiation of Clarithromycin antibacterial activity against Acinetobacter baumannii AB5075 assessed as clarithromycin MIC at 10 uM incubated for 16 hrs by broth microdilution method; type: functional
Acinetobacter baumannii [8] = assay: Potentiation of Clarithromycin antibacterial activity against Acinetobacter baumannii AB5075 assessed as fold reduction in clarithromycin MIC at 10 uM incubated for 16 hrs by broth microdilution method; type: functional; summary of the method: as §1
Acinetobacter baumannii [9] = assay: Potentiation of Azithromycin antibacterial activity against Acinetobacter baumannii AB5075 assessed as azithromycin MIC at 30 uM incubated for 16 hrs by broth microdilution method; type: functional
Acinetobacter baumannii [10] = assay: Potentiation of Azithromycin antibacterial activity against Acinetobacter baumannii AB5075 assessed as azithromycin MIC at 20 uM incubated for 16 hrs by broth microdilution method; type: functional
Acinetobacter baumannii [11] = assay: Potentiation of Azithromycin antibacterial activity against Acinetobacter baumannii AB5075 assessed as azithromycin MIC at 10 uM incubated for 16 hrs by broth microdilution method; type: functional
Acinetobacter baumannii [12] = assay: Potentiation of erythromycin antibacterial activity against Acinetobacter baumannii AB5075 assessed as erythromycin MIC at 30 uM incubated for 16 hrs by broth microdilution method; type: functional
Acinetobacter baumannii [13] = assay: Potentiation of erythromycin antibacterial activity against Acinetobacter baumannii AB5075 assessed as erythromycin MIC at 20 uM incubated for 16 hrs by broth microdilution method; type: functional
Acinetobacter baumannii [14] = assay: Potentiation of erythromycin antibacterial activity against Acinetobacter baumannii AB5075 assessed as erythromycin MIC at 10 uM incubated for 16 hrs by broth microdilution method; type: functional
Acinetobacter baumannii [15] = assay: Potentiation of rifampicin antibacterial activity against Acinetobacter baumannii AB5075 assessed as rifampicin MIC at 30 uM incubated for 16 hrs by broth microdilution method; type: functional
Acinetobacter baumannii [16] = assay: Potentiation of rifampicin antibacterial activity against Acinetobacter baumannii AB5075 assessed as rifampicin MIC at 20 uM incubated for 16 hrs by broth microdilution method; type: functional
Acinetobacter baumannii [17] = assay: Potentiation of rifampicin antibacterial activity against Acinetobacter baumannii AB5075 assessed as rifampicin MIC at 10 uM incubated for 16 hrs by broth microdilution method; type: functional
Acinetobacter baumannii [18] = assay: Potentiation of Clarithromycin antibacterial activity against Acinetobacter baumannii AB5075 assessed as clarithromycin MIC at 5 uM incubated for 16 hrs by broth microdilution method; type: functional
[19] = Antiproliferative against human HepG2 cells assessed as reduction in cell viability incubated for 24 hrs by XTT assay; type: toxicity, cell-based
[20] = Therapeutic index, ratio of IC50 for antiproliferative against human HepG2 cells assessed as reduction in cell viability to MIC for potentiation of Clarithromycin antibacterial activity against Acinetobacter baumannii […] assessed as clarithromycin MIC; type: toxicity, cell-based; settings: read-out: TI
Acinetobacter baumannii [21] = assay: Potentiation of Clarithromycin antibacterial activity against Acinetobacter baumannii AB967 assessed as clarithromycin MIC at 10 uM incubated for 16 hrs by broth microdilution method; type: functional
Acinetobacter baumannii [22] = assay: Potentiation of Clarithromycin antibacterial activity against Acinetobacter baumannii AB3560 assessed as clarithromycin MIC at 10 uM incubated for 16 hrs by broth microdilution method; type: functional
Acinetobacter baumannii [23] = assay: Potentiation of Clarithromycin antibacterial activity against Acinetobacter baumannii AB3785 assessed as clarithromycin MIC at 10 uM incubated for 16 hrs by broth microdilution method; type: functional
Acinetobacter baumannii [24] = assay: Potentiation of Clarithromycin antibacterial activity against Acinetobacter baumannii AB4498 assessed as clarithromycin MIC at 10 uM incubated for 16 hrs by broth microdilution method; type: functional
Acinetobacter baumannii [25] = assay: Potentiation of Clarithromycin antibacterial activity against Acinetobacter baumannii AB5674 assessed as clarithromycin MIC at 10 uM incubated for 16 hrs by broth microdilution method; type: functional
Acinetobacter baumannii [26] = assay: Potentiation of Clarithromycin antibacterial activity against Acinetobacter baumannii AB5711 assessed as clarithromycin MIC at 10 uM incubated for 16 hrs by broth microdilution method; type: functional
Acinetobacter baumannii [27] = assay: Potentiation of Azithromycin antibacterial activity against Acinetobacter baumannii AB5075 assessed as azithromycin MIC at 7.5 uM incubated for 16 hrs by broth microdilution method; type: functional
Acinetobacter baumannii [28] = assay: Potentiation of erythromycin antibacterial activity against Acinetobacter baumannii AB5075 assessed as erythromycin MIC at 7.5 uM incubated for 16 hrs by broth microdilution method; type: functional
Acinetobacter baumannii [29] = assay: Potentiation of rifampicin antibacterial activity against Acinetobacter baumannii AB5075 assessed as fold reduction in rifampicin MIC at 10 uM incubated for 16 hrs by broth microdilution method; type: functional
[30] = Stability of compound in human plasma assessed as parent compound remaining measured at 4 hrs; type: ADME, cell-free
Summary of the method: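 Compound at 20 μM final in human plasma (from 10 mM DMSO stock), 37 °C; aliquots at 0, 30, 60, 120, 240 min quenched in internal standard in 1:1 ACN/MeOH, centrifuged, supernatant analysed by UPLC-MRM. Peak-area ratio to internal standard expressed as % parent remaining relative to 0 min; half-life calculated.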

[31] = Metabolic stability in human liver microsomes assessed as parent compound remaining in presence of NADPH measured at 1 hr by UV-UPLC analysis; type: ADME, Microsome
Acinetobacter baumannii [32] = assay: Potentiation of Clarithromycin antibacterial activity against Acinetobacter baumannii AB5075 assessed as fold reduction in clarithromycin MIC at 5 uM incubated for 16 hrs by broth microdilution method; type: functional; summary of the method: as §1

SMILES: Cl.Cl.Nc1nc(-c2ccc(NC(=O)Nc3ccc(-c4c[nH]c(N)n4)c(C(F)(F)F)c3)cc2C(F)(F)F)c[nH]1
- MIC (Acinetobacter baumannii [1]): > 200 µM
- MIC (Acinetobacter baumannii [2]): 2 µg/mL
- fold change (FC) (Acinetobacter baumannii [3]): 16

SMILES: Cl.Cl.Nc1nc(-c2cccc(NC(=O)Nc3cccc(-c4c[nH]c(N)n4)c3F)c2F)c[nH]1
- MIC (Acinetobacter baumannii [1]): > 200 µM
- MIC (Acinetobacter baumannii [2]): 0.25 µg/mL
- MIC (Acinetobacter baumannii [4]): 2 µg/mL
- fold change (FC) (Acinetobacter baumannii [3]): 128
- fold change (FC) (Acinetobacter baumannii [5]): 16
- fold change (FC) (Acinetobacter baumannii [6]): 64
- MIC (Acinetobacter baumannii [6]): 0.5 µg/mL
- MIC (Acinetobacter baumannii [7]): 1 µg/mL
- fold change (FC) (Acinetobacter baumannii [8]): 32

SMILES: Cl.Cl.Nc1nc(-c2ccc(NC(=O)Nc3ccc(-c4c[nH]c(N)n4)c(Cl)c3)cc2Cl)c[nH]1
- MIC (Acinetobacter baumannii [1]): > 200 µM
- MIC (Acinetobacter baumannii [2]): 32 µg/mL
- fold change (FC) (Acinetobacter baumannii [3]): 1

SMILES: Cc1cc(-c2c[nH]c(N)n2)ccc1NC(=O)Nc1ccc(-c2c[nH]c(N)n2)cc1C.Cl.Cl
- MIC (Acinetobacter baumannii [1]): > 200 µM
- MIC (Acinetobacter baumannii [2]): 32 µg/mL
- fold change (FC) (Acinetobacter baumannii [3]): 1

SMILES: Nc1nc(-c2ccc(NC(=O)Nc3cccc(-c4c[nH]c(N)n4)c3)cc2)c[nH]1
- MIC (Acinetobacter baumannii [1]): > 200 µM
- MIC (Acinetobacter baumannii [2]): 0.125 µg/mL
- fold change (FC) (Acinetobacter baumannii [3]): 256
- MIC (Acinetobacter baumannii [7]): 16 µg/mL
- MIC (Acinetobacter baumannii [9]): 1 µg/mL
- MIC (Acinetobacter baumannii [10]): 4 µg/mL
- MIC (Acinetobacter baumannii [11]): 16 µg/mL
- MIC (Acinetobacter baumannii [12]): 1 µg/mL
- MIC (Acinetobacter baumannii [13]): 2 µg/mL
- MIC (Acinetobacter baumannii [14]): 16 µg/mL
- MIC (Acinetobacter baumannii [15]): 0.031 µg/mL
- MIC (Acinetobacter baumannii [16]): 0.25 µg/mL
- MIC (Acinetobacter baumannii [17]): 2 µg/mL

SMILES: Cl.Cl.Nc1nc(-c2ccc(NC(=O)Nc3ccc(-c4c[nH]c(N)n4)c(F)c3)cc2F)c[nH]1
- MIC (Acinetobacter baumannii [1]): > 200 µM
- MIC (Acinetobacter baumannii [2]): ≤ 0.062 µg/mL
- MIC (Acinetobacter baumannii [4]): 0.5 µg/mL
- MIC (Acinetobacter baumannii [18]): 2 µg/mL
- fold change (FC) (Acinetobacter baumannii [3]): >=512
- fold change (FC) (Acinetobacter baumannii [5]): 64
- MIC (Acinetobacter baumannii [6]): ≤ 0.062 µg/mL
- MIC (Acinetobacter baumannii [7]): 0.125 µg/mL
- fold change (FC) (Acinetobacter baumannii [8]): 256
- IC50 at 24 h [19]: 127 µg/mL
- selectivity ratio [20]: 52.9
- MIC (Acinetobacter baumannii [21]): 0.25 µg/mL
- MIC (Acinetobacter baumannii [22]): 0.5 µg/mL
- MIC (Acinetobacter baumannii [23]): 1 µg/mL
- MIC (Acinetobacter baumannii [24]): 1 µg/mL
- MIC (Acinetobacter baumannii [25]): 0.5 µg/mL
- MIC (Acinetobacter baumannii [26]): 1 µg/mL
- MIC (Acinetobacter baumannii [9]): 0.5 µg/mL
- MIC (Acinetobacter baumannii [10]): 1 µg/mL
- MIC (Acinetobacter baumannii [11]): 2 µg/mL
- MIC (Acinetobacter baumannii [27]): 16 µg/mL
- MIC (Acinetobacter baumannii [12]): 0.125 µg/mL
- MIC (Acinetobacter baumannii [13]): 0.5 µg/mL
- MIC (Acinetobacter baumannii [14]): 1 µg/mL
- MIC (Acinetobacter baumannii [28]): 8 µg/mL
- MIC (Acinetobacter baumannii [15]): 0.125 µg/mL
- MIC (Acinetobacter baumannii [16]): 0.25 µg/mL
- MIC (Acinetobacter baumannii [17]): 1 µg/mL
- fold change (FC) (Acinetobacter baumannii [29]): 4
- Stability [30]: 83%
- Stability [31]: 82%

SMILES: Cl.Cl.Nc1nc(-c2cc(NC(=O)Nc3ccc(F)c(-c4c[nH]c(N)n4)c3)ccc2F)c[nH]1
- MIC (Acinetobacter baumannii [1]): > 200 µM
- MIC (Acinetobacter baumannii [2]): 0.125 µg/mL
- MIC (Acinetobacter baumannii [4]): 1 µg/mL
- MIC (Acinetobacter baumannii [18]): 2 µg/mL
- fold change (FC) (Acinetobacter baumannii [3]): 256
- fold change (FC) (Acinetobacter baumannii [5]): 32
- fold change (FC) (Acinetobacter baumannii [32]): 16
- fold change (FC) (Acinetobacter baumannii [6]): 128
- MIC (Acinetobacter baumannii [6]): 0.25 µg/mL
- MIC (Acinetobacter baumannii [7]): 0.5 µg/mL
- fold change (FC) (Acinetobacter baumannii [8]): 64

SMILES: Cl.Cl.Nc1nc(-c2ccc(NC(=O)Nc3ccc(F)c(-c4c[nH]c(N)n4)c3)cc2F)c[nH]1
- MIC (Acinetobacter baumannii [1]): > 200 µM
- MIC (Acinetobacter baumannii [2]): 0.5 µg/mL
- fold change (FC) (Acinetobacter baumannii [3]): 64
- fold change (FC) (Acinetobacter baumannii [6]): 8
- MIC (Acinetobacter baumannii [6]): 4 µg/mL

SMILES: Cl.Cl.Nc1nc(-c2ccc(NC(=O)Nc3ccc(-c4c[nH]c(N)n4)cc3F)c(F)c2)c[nH]1
- MIC (Acinetobacter baumannii [1]): > 200 µM
- MIC (Acinetobacter baumannii [2]): 4 µg/mL
- fold change (FC) (Acinetobacter baumannii [3]): 8
